Reference: ChEMBL document CHEMBL1255466, “Nucleotide selectivity of antibiotic kinases” (Antimicrob Agents Chemother, 2010)

Assays:
[1] = Ratio of Kcat to Km for macrolide 2'-phosphotransferase 1 by PK/LDH-coupled assay in presence of GTP
Outline: (§1)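 His6-tagged kinase purified by Ni-NTA. […] Nucleotide (ATP or GTP) was varied to start; A340 followed 5 min. Linear initial rates were fitted by nonlinear least squares.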

[2] = Ratio of Kcat to Km for macrolide 2'-phosphotransferase 1 by PK/LDH-coupled assay in presence of ATP; outline: as §1
[3] = Activity at macrolide 2'-phosphotransferase 1 by PK/LDH-coupled assay in presence of ATP; outline: as §1
[4] = Activity at macrolide 2'-phosphotransferase 1 by PK/LDH-coupled assay
Outline: (§2)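 Macrolide substrate was varied in the PK/LDH-coupled system (HEPES pH 7.5, KCl, MgCl2, NADH, PEP), with fixed 0.2 mM GTP as donor. Antibiotic was preincubated with enzyme 5 min at 37°C, the reaction was started with nucleotide, and NADH oxidation was read at 340 nm for 5 min. Initial rates were fitted to Michaelis-Menten, or to a substrate-inhibition equation where it applied.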

[5] = Ratio of Kcat to Km for macrolide 2'-phosphotransferase 1 by PK/LDH-coupled assay; outline: as §2
[6] = Activity at macrolide 2'-phosphotransferase 1 by PK/LDH-coupled assay in presence of GTP; outline: as §1
[7] = Inhibition of macrolide 2'-phosphotransferase 1 by PK/LDH-coupled assay
[8] = Inhibition of APH(3')-3a by PK/LDH-coupled assay
Outline: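 N-terminally His6-tagged kinase, purified on Ni-NTA. Antibiotic at saturating level, preincubated 5 min at 37°C. Started with ATP or GTP held at Km. AMPPNP or GMPPNP added as 2-fold dilutions. NADH oxidation read at 340 nm over 5 min. IC50 fitted, then converted to Ki.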

[9] = Activity at APH(3')-3a by PK/LDH-coupled assay in presence of ATP; outline: as §1
[10] = Ratio of Kcat to Km for APH(3')-3a by PK/LDH-coupled assay in presence of ATP; outline: as §1

Row | Compound | Km [4] | kcat [4] | kcat/Km [5] | further results
1 | CC[C@H]1OC(=O)[C@H](C)[C@@H](O[C@H]2C[C@@](C)(OC)[C@@H](O)[C@H](C)O2)[C@H](C)[C@@H](O[C@@H]2O[C@H](C)C[C@H](N(C)C)[C@H]2O)[C@](C)(O)C[C@@H](C)C(=O)[C@H](C)[C@@H](O)[C@]1(C)O | 37.2 µM | 0.279 s⁻¹ | 7.52 ×10³ /s/M | kcat/Km [1]: 1.07 ×10⁴ /s/M; kcat/Km [2]: 1.16 ×10¹ /s/M; Km [3]: 1890 µM; kcat [3]: 0.022 s⁻¹; Km [6]: 59.2 µM; kcat [6]: 0.634 s⁻¹
2 | SPIRAMYCIN | 478 µM | 0.2 s⁻¹ | 4.19 ×10² /s/M | –
3 | CC[C@H]1OC(=O)[C@H](C)[C@@H](O[C@H]2C[C@@](C)(OC)[C@@H](O)[C@H](C)O2)[C@H](C)[C@@H](O[C@@H]2O[C@H](C)C[C@H](N(C)C)[C@H]2O)[C@](C)(O)C[C@@H](C)CN(C)[C@H](C)[C@@H](O)[C@]1(C)O | 27.7 µM | 0.292 s⁻¹ | 1.05 ×10⁴ /s/M | –
4 | Nc1ncnc2c1ncn2[C@@H]1O[C@H](COP(=O)(O)OP(=O)(O)NP(=O)(O)O)[C@@H](O)[C@H]1O | – | – | – | Ki [7]: Not Active; Ki ([8]; read-out: Ki): 14.2 µM
5 | CC[C@H]1OC(=O)[C@H](C)C(=O)[C@H](C)[C@@H](O[C@@H]2O[C@H](C)C[C@H](N(C)C)[C@H]2O)[C@](C)(OC)C[C@@H](C)C(=O)[C@H](C)[C@H]2N(CCCCn3cnc(-c4cccnc4)c3)C(=O)O[C@]12C | 7.4 µM | 0.152 s⁻¹ | 2.07 ×10⁴ /s/M | Ki [7]: 622 µM
6 | Nc1nc2c(ncn2[C@@H]2O[C@H](COP(=O)(O)OP(=O)(O)NP(=O)(O)O)[C@@H](O)[C@H]2O)c(=O)[nH]1 [PHOSPHOAMINOPHOSPHONIC ACID GUANYLATE ESTER] | – | – | – | Ki [8]: Not Active
7 | CC[C@H]1OC(=O)C[C@@H](O)[C@H](C)[C@@H](O[C@@H]2O[C@H](C)[C@@H](O[C@H]3C[C@@](C)(O)[C@@H](O)[C@H](C)O3)[C@H](N(C)C)[C@H]2O)[C@@H](CC=O)C[C@@H](C)C(=O)/C=C/C(C)=C/[C@@H]1CO[C@@H]1O[C@H](C)[C@@H](O)[C@@H](OC)[C@H]1OC | 131 µM | 0.174 s⁻¹ | 1.33 ×10³ /s/M | –
8 | CC[C@H]1OC(=O)[C@H](C)[C@@H](O[C@H]2C[C@@](C)(OC)[C@@H](O)[C@H](C)O2)[C@H](C)[C@@H](O[C@@H]2O[C@H](C)C[C@H](N(C)C)[C@H]2O)[C@](C)(OC)C[C@@H](C)C(=O)[C@H](C)[C@@H](O)[C@]1(C)O | 45.9 µM | 0.311 s⁻¹ | 6.77 ×10³ /s/M | –
9 | NC[C@@H]1O[C@H](O[C@H]2[C@@H](O)[C@H](O[C@@H]3[C@@H](O)[C@H](N)C[C@H](N)[C@H]3O[C@H]3O[C@H](CN)[C@@H](O)[C@H](O)[C@H]3N)O[C@@H]2CO)[C@H](N)[C@@H](O)[C@@H]1O | – | – | – | Km [9]: 10.6 µM; kcat [9]: 1.59 s⁻¹; kcat/Km [10]: 1.5 ×10⁵ /s/M
